Reference: ChEMBL document CHEMBL1130283, “Synthesis and structure-activity relationships of nonaromatic taxoids: effects of alkyl and alkenyl ester groups on cytotoxicity” (J Med Chem, 1997)

Assays:
Assay type in all cases: functional, cell-based
A549 = assay: Inhibition of the growth against human non-small-lung carcinoma (A549) cell line after 72 hr exposure; settings: A549, 72 h
A121 = assay: Inhibition of the growth against human Ovarian Carcinoma (A121) cell line after 72 hr exposure; settings: A121, 72 h
How it was run: (§1)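 SRB assay. Cells were seeded at 400/well, allowed to attach overnight, and grown in RPMI-1640 with 5% FBS and 5% Nu serum. Compounds were dissolved in DMSO, diluted in medium and applied to triplicate wells for 72 h. Cells were fixed with cold 50% TCA (1 h, 4 °C), stained with 0.4% SRB for 5 min, rinsed with 0.1% acetic acid and solubilized in 10 mM Tris pH 10.5. OD was read at 570 nm. IC50 came from a weighted sigmoid-Emax nonlinear fit.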

HT-29 = assay: Inhibition of the growth against human Colon Carcinoma (HT-29) cell line after 72 hr exposure; settings: HT-29, 72 h; how it was run: as §1
MCF7R = assay: Inhibition of the growth against human mammary carcinoma 180 fold resistant to doxorubicin (MCF-7-R) cell line after 72 hr exposure
MCF7 = assay: Inhibition of the growth against human mammary carcinoma (MCF-7) cell line after 72 hr exposure; settings: MCF7, 72 h; how it was run: as §1

SMILES	IC50 (A549)	IC50 (HT-29)	IC50 (MCF7R)	IC50 (MCF7)	IC50 (A121)
CC(=O)OC1C(=O)C2(C)C(O)CC3OCC3(OC(C)=O)C2C(OC(=O)C=C(C)C)C2(O)CC(OC(=O)C(O)C(CC(C)C)NC(=O)OC(C)(C)C)C(C)=C1C2(C)C (stereo not given)	30 nM	89 nM	> 1000 nM	84 nM	54 nM
CC(=O)OC1C(=O)C2(C)C(O)CC3OCC3(OC(C)=O)C2C(OC(=O)CC(C)C)C2(O)CC(OC(=O)C(O)C(CC(C)C)NC(=O)OC(C)(C)C)C(C)=C1C2(C)C (stereo not given)	47 nM	52 nM	1080 nM	43 nM	55 nM
CC(=O)O[C@H]1C(=O)[C@@]2(C)[C@H]([C@H](OC(=O)c3ccccc3)[C@]3(O)C[C@H](OC(=O)[C@H](O)[C@H](C=C(C)C)NC(=O)OC(C)(C)C)C(C)=C1C3(C)C)[C@]1(OC(C)=O)CO[C@@H]1C[C@@H]2O	0.3 nM	0.6 nM	12 nM	0.6 nM	0.5 nM
CC(=O)OC1C(=O)C2(C)C(O)CC3OCC3(OC(C)=O)C2C(OC(=O)CC(C)C)C2(O)CC(OC(=O)C(O)C(C=C(C)C)NC(=O)OC(C)(C)C)C(C)=C1C2(C)C (stereo not given)	14 nM	16 nM	589 nM	11 nM	17 nM
CC(=O)OC1C(=O)C2(C)C(O)CC3OCC3(OC(C)=O)C2C(OC(=O)C=C(C)C)C2(O)CC(OC(=O)C(O)C(C=C(C)C)NC(=O)OC(C)(C)C)C(C)=C1C2(C)C (stereo not given)	0.9 nM	1.4 nM	38 nM	0.5 nM	0.9 nM

Continued, in another order:

IC50 (A549)	IC50 (HT-29)	IC50 (MCF7R)	IC50 (MCF7)	SMILES	IC50 (A121)
1.3 nM	1.7 nM	26 nM	0.5 nM	CC(=O)OC1C(=O)C2(C)C(O)CC3OCC3(OC(C)=O)C2C(OC(=O)C2CCCCC2)C2(O)CC(OC(=O)C(O)C(C=C(C)C)NC(=O)OC(C)(C)C)C(C)=C1C2(C)C (stereo not given)	1.5 nM
2.9 nM	3.5 nM	140 nM	1.1 nM	CC(=O)OC1C(=O)C2(C)C(O)CC3OCC3(OC(C)=O)C2C(OC(=O)C=C(C)C)C2(O)CC(OC(=O)C(O)C(NC(=O)OC(C)(C)C)c3ccccc3)C(C)=C1C2(C)C (stereo not given)	2.7 nM
12 nM	8.5 nM	446 nM	3.2 nM	C/C=C/C(NC(=O)OC(C)(C)C)C(O)C(=O)OC1CC2(O)C(OC(=O)C3CCCCC3)C3C4(OC(C)=O)COC4CC(O)C3(C)C(=O)C(OC(C)=O)C(=C1C)C2(C)C (stereo not given)	6.6 nM
7.7 nM	5.6 nM	57 nM	1.8 nM	CC(=O)OC1C(=O)C2(C)C(O)CC3OCC3(OC(C)=O)C2C(OC(=O)C2CCCCC2)C2(O)CC(OC(=O)C(O)C(CC(C)C)NC(=O)OC(C)(C)C)C(C)=C1C2(C)C (stereo not given)	3.2 nM
5.7 nM	5.6 nM	412 nM	1.8 nM	CC(=O)OC1C(=O)C2(C)C(O)CC3OCC3(OC(C)=O)C2C(OC(=O)C2CCCCC2)C2(O)CC(OC(=O)C(O)C(NC(=O)OC(C)(C)C)c3ccccc3)C(C)=C1C2(C)C (stereo not given)	4.8 nM
49 nM	59 nM	591 nM	10 nM	CC(=O)OC1C(=O)C2(C)C(O)CC3OCC3(OC(C)=O)C2C(OC(=O)C2CCCCC2)C2(O)CC(OC(=O)C(O)C(NC(=O)OC(C)(C)C)C3CCCCC3)C(C)=C1C2(C)C (stereo not given)	43 nM
